Measurements reported in ChEMBL document CHEMBL5120825, “The azulene scaffold from a medicinal chemist's perspective: Physicochemical and in vitro parameters relevant for drug discovery” (Eur J Med Chem, 2022).
In brackets after ≈: the same amount, converted by molar mass.

Columns and labels:
[1] = Metabolic stability in human liver microsomes assessed as hepatic blood flow at 1 uM preincubated with compound followed by NADPH addition by LC-MS/MS analysis; type: ADME, Microsome; settings: read-out: QH
[2] = Aqueous solubility of the compound at pH 6.8 incubated for 24 hrs under shaking condition by LC-UV analysis; type: physicochemical; settings: aqueous medium
In short: (§1)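 The highest concentration tested was 250 μM, so results are capped at that level. Values are reported in µg/ml.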

[3] = Lipophilicity, logP of the compound; type: physicochemical; settings: octanol/water
[4] = Octanol-water partition coefficient, logD of the compound at pH 2 by HPLC analysis; type: physicochemical
[5] = Octanol-water partition coefficient, logD of the compound at pH 11 by HPLC analysis; type: physicochemical
[6] = Aqueous solubility of the compound at pH 2.2 incubated for 24 hrs under shaking condition by LC-UV analysis; type: physicochemical; settings: aqueous medium; in short: as §1
[7] = Permeability of the compound at pH 7.4 by PAMPA assay; type: ADME; settings: read-out: permeability
[8] = Aqueous solubility of the compound at pH 4.5 incubated for 24 hrs under shaking condition by LC-UV analysis; type: physicochemical; settings: aqueous medium; in short: as §1

SMILES	hepatic extraction ratio at 1 µM [1]	solubility thermodynamic at 24 h [2] [µg/mL]	logP ([3]; read-out: logP)	logD ([4]; read-out: logD)	logD ([5]; read-out: logD)	solubility thermodynamic at 24 h [6] [µg/mL]	Papp [7] [×10⁻⁶ cm/s]	solubility thermodynamic at 24 h [8] [µg/mL]	logP [3]	logD [4]	logD [5]
Cn1cc(C(=O)c2ccccc2)c2cc(C(=O)NCc3cccnc3)ccc21	< 0.23	< 1	2.1	0.9	0.9	81 (≈ 219 µM)	1.7	3 (≈ 8.12 µM)	–	–	–
O=C(NCCO)c1ccc2[nH]cc(C(=O)c3ccccc3)c2c1	0.53	15 (≈ 48.6 µM)	–	–	–	39 (≈ 126 µM)	0.01	18 (≈ 58.4 µM)	0.6	1.3	1.3
COC(=O)c1ccc2c(c1)c(C(=O)c1ccccc1)cn2C(=O)c1ccccc1	–	< 1	5.2	5.2	5.2	< 1	1.3	< 1	–	–	–
COC(=O)c1ccc2ccc(C(=O)Nc3ccccc3)c-2cc1	–	< 1	3.8	4	4	< 1	0.4	< 1	–	–	–
c1ccc2cc(CN3CCCCC3)ccc2c1	0.72	27 (≈ 120 µM)	> 5.5	0.9	> 5.5	34 (≈ 151 µM)	4.6	30 (≈ 133 µM)	–	–	–
Cn1cc(C(=O)N2CCC(C(N)=O)CC2)c2ccccc21	< 0.23	> 64	–	–	0.4	> 71	0.2	44 (≈ 154 µM)	0.4	1.1	–
COC(=O)c1ccc2c(C(=O)N(C)C)cn(C)c2c1	0.82	49 (≈ 188 µM)	–	–	–	50 (≈ 192 µM)	4.2	> 52	1.4	1.9	1.9
COC(=O)c1ccc2c(C(=O)c3ccccc3)cn(C(=O)c3ccccc3)c2c1	–	< 1	5.2	5.2	5.2	< 1	2.1	< 1	–	–	–
Cn1c(NC(=O)c2cccnc2)cc2ccccc21	0.23	–	1.3	-0.1	-0.1	> 59	4.9	–	–	–	–
Cn1cc(C(=O)c2ccccc2)c2cc(C(=O)NCCO)ccc21	< 0.23	45 (≈ 140 µM)	1.3	1.6	1.6	53 (≈ 164 µM)	0.5	66 (≈ 205 µM)	–	–	–
CN(C)C(=O)Cc1ccc2ccccc2c1	0.4	40 (≈ 188 µM)	–	–	2.4	41 (≈ 192 µM)	4.7	39 (≈ 183 µM)	2.4	2.7	–
CN1CCN(C(=O)c2ccc3[nH]cc(C(=O)c4ccccc4)c3c2)CC1	< 0.23	69 (≈ 199 µM)	1.3	0.5	1.3	> 74	0.2	–	–	–	–
CN1CCN(C(=O)c2ccc3c(c2)c(C(=O)c2ccccc2)cn3C)CC1	< 0.23	68 (≈ 188 µM)	2	0.7	2	78 (≈ 216 µM)	1.9	76 (≈ 210 µM)	–	–	–
O=C(NCc1cccnc1)c1ccc2[nH]cc(C(=O)c3ccccc3)c2c1	0.56	< 1	1.4	0.8	0.8	> 79	0.1	1 (≈ 2.81 µM)	–	–	–
COC(=O)c1ccc2ccc(C(=O)c3ccccc3)c-2cc1	–	< 1	4.7	4.8	4.7	< 1	0.1	< 1	–	–	–
O=C(NCCc1c[nH]c2ccccc12)c1ccc2ccc(C(=O)c3ccccc3)c-2cc1	0.69	< 1	4.3	4.4	4.3	< 1	0.03	< 1	–	–	–
O=C(Cn1ccccc1=O)Nc1cc2ccccc2[nH]1	< 0.23	> 67	–	–	–	> 60	0.1	> 67	0.4	1	1

SMILES	hepatic extraction ratio at 1 µM [1]	solubility thermodynamic at 24 h [2] [µg/mL]	logP ([3]; read-out: logP)	logD ([4]; read-out: logD)	logD ([5]; read-out: logD)	solubility thermodynamic at 24 h [6] [µg/mL]	Papp [7] [×10⁻⁶ cm/s]	solubility thermodynamic at 24 h [8] [µg/mL]	logP [3]	logD [4]	logD [5]
O=C(Nc1cc2cccccc-2c1)c1cccnc1	0.71	2 (≈ 8.06 µM)	2.4	1.3	1.3	43 (≈ 173 µM)	4.8	3 (≈ 12.1 µM)	–	–	–
O=C(NCc1cccnc1)c1ccc2ccc(C(=O)c3ccccc3)c-2cc1	0.46	< 1	3	1.4	1.4	70 (≈ 191 µM)	2.4	< 1	–	–	–
Cn1cc(C(=O)c2ccccc2)c2cc(C(=O)NCCc3c[nH]c4ccccc34)ccc21	0.79	< 1	3.5	3.6	3.5	< 1	0.04	< 1	–	–	–
COC(=O)c1ccc2c(C(=O)c3ccccc3)cc(C(=O)c3ccccc3)c-2cc1	–	< 1	5.5	5.6	5.5	< 1	0.3	< 1	–	–	–
O=C(Nc1ccc2ccccc2c1)c1cccnc1	0.67	4 (≈ 16.1 µM)	2.4	1.4	2.4	> 50	–	6 (≈ 24.2 µM)	–	–	–
COC(=O)c1ccc2[nH]cc(C(=O)c3ccccc3)c2c1	–	< 1	–	–	2.5	< 1	2.8	< 1	2.5	2.9	–
Cn1c(NC(=O)Cn2ccccc2=O)cc2ccccc21	< 0.23	3 (≈ 10.7 µM)	–	–	–	–	3.3	–	1.1	1.5	1.5
O=C(NCCc1cnc[nH]1)c1ccc2ccc(C(=O)c3ccccc3)c-2cc1	0.41	< 1	2.3	1.3	2.3	> 77	0.3	57 (≈ 154 µM)	–	–	–
COC(=O)c1ccc2c(ccn2C(=O)c2ccccc2)c1	–	< 1	4.4	4.5	4.4	< 1	0.5	< 1	–	–	–
NC(=O)C1CCN(C(=O)c2cccc3ccccc23)CC1	< 0.23	> 71	–	–	0.8	> 70	0.2	> 71	0.8	1.3	–
NC(=O)C1CCN(C(=O)c2c[nH]c3ccccc23)CC1	< 0.23	–	–	–	-0.2	–	< 0.01	–	-0.2	0.3	–
COC(=O)c1ccc2ccn(C(=O)c3ccccc3)c2c1	–	< 1	4.3	4.4	4.3	< 1	0.5	< 1	–	–	–
COC(=O)c1ccc2c(C(=O)Nc3ccccc3)cn(C)c2c1	–	< 1	–	–	–	< 1	2.2	< 1	2.9	3.4	3.4
COC(=O)c1ccc2c(C(=O)c3ccccc3)c[nH]c2c1	–	< 1	–	–	2.7	< 1	1.5	< 1	2.7	3.1	–
O=C(NCCc1cnc[nH]1)C1=CC2C(C(=O)c3ccccc3)=CN=C2C=C1 (stereo not drawn)	< 0.23	66 (≈ 184 µM)	0.8	0.7	0.8	> 81	< 0.01	78 (≈ 218 µM)	–	–	–
O=C(NCCc1c[nH]c2ccccc12)c1ccc2[nH]cc(C(=O)c3ccccc3)c2c1	0.84	1 (≈ 2.45 µM)	–	–	2.8	< 1	< 0.01	< 1	2.8	3.3	–
CN(C)C(=O)Cc1ccc2cc[nH]c2c1	< 0.23	> 51	–	–	1	> 51	1.3	> 51	1	1.4	–
